pIC50: −log10 of the molar value. Activity calls are given as the source filed them. The rule behind the calls is not given here.
Tests used:
L5178Y = experiment: Cytotoxicity against mouse L5178Y cells assessed as inhibition of cell proliferation by MTT assay; type: functional, cell-based
Aurora kinase B = Aurora kinase B (Homo sapiens, UniProt Q96GD4); experiment: Inhibition of aurora-B (unknown origin)
Outline: (§1)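 Biochemical (cell-free) assay within a panel of 24 protein kinases. Results reported as IC50 values. Procedure as described in earlier work.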

[1] = biological target: Cyclin-dependent kinase 4/cyclin D1 (Homo sapiens, UniProt P11802); experiment: Inhibition of CDK4/cyclin-D1 (unknown origin); type: protein-complex assay; outline: as §1
[2] = biological target: Receptor tyrosine-protein kinase erbB-2 (Homo sapiens, UniProt P04626); experiment: Inhibition of ERBB2 (unknown origin); outline: as §1
[3] = biological target: Epidermal growth factor receptor (Homo sapiens, UniProt P00533); experiment: Inhibition of EGFR (unknown origin); outline: as §1
Aurora kinase A = biological target: T1, Aurora kinase A (Homo sapiens, UniProt O14965); experiment: Inhibition of aurora-A (unknown origin); outline: as §1
T1 sequence (O14965 whole entry): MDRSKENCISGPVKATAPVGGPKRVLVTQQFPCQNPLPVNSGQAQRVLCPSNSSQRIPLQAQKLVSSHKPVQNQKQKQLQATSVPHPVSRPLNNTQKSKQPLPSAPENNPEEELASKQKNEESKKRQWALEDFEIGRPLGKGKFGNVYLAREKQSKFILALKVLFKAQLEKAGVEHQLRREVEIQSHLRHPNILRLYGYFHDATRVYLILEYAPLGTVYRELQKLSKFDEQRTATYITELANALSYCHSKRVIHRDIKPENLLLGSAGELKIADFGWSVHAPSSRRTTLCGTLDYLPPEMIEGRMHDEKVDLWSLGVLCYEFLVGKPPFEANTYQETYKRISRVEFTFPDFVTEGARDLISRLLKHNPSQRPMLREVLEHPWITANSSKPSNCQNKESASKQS

[4] = biological target: Hepatocyte growth factor receptor (Homo sapiens, UniProt P08581); experiment: Inhibition of MET (unknown origin); outline: as §1
[5] = biological target: Mitogen-activated protein kinase kinase kinase 8 (Homo sapiens, UniProt P41279); experiment: Inhibition of COT (unknown origin)
Outline: (§2)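 Biochemical (cell-free) assay using a panel of 24 protein kinases. The read-out was the IC50.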

Focal adhesion kinase 1 = Focal adhesion kinase 1 (Homo sapiens, UniProt Q05397); experiment: Inhibition of FAK (unknown origin); outline: as §1
Angiopoietin-1 receptor = Angiopoietin-1 receptor (Homo sapiens, UniProt Q02763); experiment: Inhibition of TIE2 (unknown origin); outline: as §1
[6] = biological target: Cyclin-dependent kinase 2/cyclin A (Homo sapiens, UniProt P24941); experiment: Inhibition of CDK2/cyclin-A (unknown origin); type: protein-complex assay; outline: as §1
[7] = biological target: Vascular endothelial growth factor receptor 3 (Homo sapiens, UniProt P35916); experiment: Inhibition of VEGFR3 (unknown origin); outline: as §1
[8] = biological target: Insulin-like growth factor 1 receptor (Homo sapiens, UniProt P08069); experiment: Inhibition of IGF1R (unknown origin); outline: as §1
[9] = biological target: Platelet-derived growth factor receptor beta (Homo sapiens, UniProt P09619); experiment: Inhibition of PDGFR-beta (unknown origin)
Ephrin type-B receptor 4 = Ephrin type-B receptor 4 (Homo sapiens, UniProt P54760); experiment: Inhibition of EPHB4 (unknown origin); outline: as §1
[10] = biological target: T2, Receptor-type tyrosine-protein kinase FLT3 (Homo sapiens, UniProt P36888); experiment: Inhibition of FLT3 (unknown origin); outline: as §2
T2 sequence (P36888 whole entry): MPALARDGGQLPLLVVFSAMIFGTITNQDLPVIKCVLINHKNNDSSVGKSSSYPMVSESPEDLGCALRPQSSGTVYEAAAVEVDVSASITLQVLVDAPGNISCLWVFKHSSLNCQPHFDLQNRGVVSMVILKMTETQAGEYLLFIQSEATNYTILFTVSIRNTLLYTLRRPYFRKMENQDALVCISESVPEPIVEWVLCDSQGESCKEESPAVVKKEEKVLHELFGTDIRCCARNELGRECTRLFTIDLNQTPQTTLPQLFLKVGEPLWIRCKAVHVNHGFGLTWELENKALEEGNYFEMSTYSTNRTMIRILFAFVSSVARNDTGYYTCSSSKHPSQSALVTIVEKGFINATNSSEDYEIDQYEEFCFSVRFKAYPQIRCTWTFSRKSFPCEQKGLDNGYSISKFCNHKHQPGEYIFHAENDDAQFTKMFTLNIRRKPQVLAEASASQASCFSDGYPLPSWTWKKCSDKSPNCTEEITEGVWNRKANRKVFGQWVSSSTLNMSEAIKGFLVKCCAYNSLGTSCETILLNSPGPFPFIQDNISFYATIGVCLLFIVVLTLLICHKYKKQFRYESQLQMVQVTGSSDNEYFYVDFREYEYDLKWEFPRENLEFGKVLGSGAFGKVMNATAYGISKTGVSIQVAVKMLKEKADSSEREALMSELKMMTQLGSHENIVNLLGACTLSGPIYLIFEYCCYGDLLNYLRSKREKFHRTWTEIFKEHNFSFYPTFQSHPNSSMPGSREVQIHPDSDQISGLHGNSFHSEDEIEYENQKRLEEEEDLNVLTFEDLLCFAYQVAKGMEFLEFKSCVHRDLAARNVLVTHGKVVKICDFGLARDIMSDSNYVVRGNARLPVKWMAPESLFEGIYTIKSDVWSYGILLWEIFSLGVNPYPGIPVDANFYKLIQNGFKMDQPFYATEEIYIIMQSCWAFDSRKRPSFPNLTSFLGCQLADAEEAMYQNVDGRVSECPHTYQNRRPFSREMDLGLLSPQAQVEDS

[11] = biological target: Proto-oncogene tyrosine-protein kinase Src (Homo sapiens, UniProt P12931); experiment: Inhibition of SRC (unknown origin); outline: as §1
Insulin receptor = Insulin receptor (Homo sapiens, UniProt P06213); experiment: Inhibition of INSR (unknown origin); outline: as §1
[12] = biological target: T3, Serine/threonine-protein kinase PLK4 (Homo sapiens, UniProt O00444); experiment: Inhibition of SAK (unknown origin); outline: as §1
T3 sequence (O00444 whole entry): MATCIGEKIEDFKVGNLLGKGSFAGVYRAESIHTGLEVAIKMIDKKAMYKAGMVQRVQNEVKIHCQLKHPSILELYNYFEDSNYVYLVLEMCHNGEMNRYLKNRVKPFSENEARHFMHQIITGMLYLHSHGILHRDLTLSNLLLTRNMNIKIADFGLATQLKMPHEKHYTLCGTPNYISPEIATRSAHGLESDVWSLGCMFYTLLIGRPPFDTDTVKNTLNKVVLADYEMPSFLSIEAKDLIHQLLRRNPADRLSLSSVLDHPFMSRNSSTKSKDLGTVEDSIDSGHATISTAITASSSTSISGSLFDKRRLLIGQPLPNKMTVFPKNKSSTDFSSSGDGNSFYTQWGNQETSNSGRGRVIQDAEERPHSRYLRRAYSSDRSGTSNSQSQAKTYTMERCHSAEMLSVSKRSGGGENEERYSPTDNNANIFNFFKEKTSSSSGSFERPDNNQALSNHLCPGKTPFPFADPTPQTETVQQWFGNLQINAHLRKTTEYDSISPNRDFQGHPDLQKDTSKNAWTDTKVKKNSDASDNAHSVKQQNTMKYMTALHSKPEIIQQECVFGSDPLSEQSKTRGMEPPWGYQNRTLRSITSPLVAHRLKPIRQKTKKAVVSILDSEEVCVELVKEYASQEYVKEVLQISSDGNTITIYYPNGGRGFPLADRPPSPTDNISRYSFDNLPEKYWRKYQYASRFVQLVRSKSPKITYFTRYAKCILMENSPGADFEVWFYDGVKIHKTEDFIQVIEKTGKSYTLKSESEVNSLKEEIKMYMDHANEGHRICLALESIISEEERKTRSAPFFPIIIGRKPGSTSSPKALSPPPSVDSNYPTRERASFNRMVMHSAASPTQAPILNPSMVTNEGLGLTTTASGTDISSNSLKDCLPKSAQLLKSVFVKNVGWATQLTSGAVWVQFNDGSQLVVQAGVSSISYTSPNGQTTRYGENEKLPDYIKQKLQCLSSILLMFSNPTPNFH

[13] = biological target: Vascular endothelial growth factor receptor 2 (Homo sapiens, UniProt P35968); experiment: Inhibition of VEGFR2 (unknown origin); outline: as §1
[14] = biological target: Serine/threonine-protein kinase PLK1 (Homo sapiens, UniProt P53350); experiment: Inhibition of PLK1 (unknown origin); outline: as §1
[15] = biological target: Serine/threonine-protein kinase B-raf (Homo sapiens, UniProt P15056, V600E); experiment: Inhibition of B-RAF V600E mutant (unknown origin); outline: as §1
[16] = biological target: T4, NUAK family SNF1-like kinase 1 (Homo sapiens, UniProt O60285); experiment: Inhibition of ARK5 (unknown origin); outline: as §1
T4 sequence (O60285 whole entry): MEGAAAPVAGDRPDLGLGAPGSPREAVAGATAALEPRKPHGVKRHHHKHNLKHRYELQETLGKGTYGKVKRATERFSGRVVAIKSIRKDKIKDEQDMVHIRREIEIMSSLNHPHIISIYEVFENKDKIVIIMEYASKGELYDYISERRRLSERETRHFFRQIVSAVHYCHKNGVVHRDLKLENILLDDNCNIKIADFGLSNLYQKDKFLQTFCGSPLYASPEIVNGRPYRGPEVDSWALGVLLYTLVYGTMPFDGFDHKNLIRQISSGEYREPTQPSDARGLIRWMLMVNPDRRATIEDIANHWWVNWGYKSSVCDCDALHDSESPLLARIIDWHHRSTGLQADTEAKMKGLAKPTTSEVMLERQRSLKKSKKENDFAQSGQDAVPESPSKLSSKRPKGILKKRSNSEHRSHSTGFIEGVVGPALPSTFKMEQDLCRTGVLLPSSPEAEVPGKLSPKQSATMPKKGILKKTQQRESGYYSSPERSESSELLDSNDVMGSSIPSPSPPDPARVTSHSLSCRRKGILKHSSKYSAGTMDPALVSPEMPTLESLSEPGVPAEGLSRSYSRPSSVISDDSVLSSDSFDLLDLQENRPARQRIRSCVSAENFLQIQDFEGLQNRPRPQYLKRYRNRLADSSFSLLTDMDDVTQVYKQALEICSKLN

Epidermal growth factor receptor, sequence (P00533 whole entry): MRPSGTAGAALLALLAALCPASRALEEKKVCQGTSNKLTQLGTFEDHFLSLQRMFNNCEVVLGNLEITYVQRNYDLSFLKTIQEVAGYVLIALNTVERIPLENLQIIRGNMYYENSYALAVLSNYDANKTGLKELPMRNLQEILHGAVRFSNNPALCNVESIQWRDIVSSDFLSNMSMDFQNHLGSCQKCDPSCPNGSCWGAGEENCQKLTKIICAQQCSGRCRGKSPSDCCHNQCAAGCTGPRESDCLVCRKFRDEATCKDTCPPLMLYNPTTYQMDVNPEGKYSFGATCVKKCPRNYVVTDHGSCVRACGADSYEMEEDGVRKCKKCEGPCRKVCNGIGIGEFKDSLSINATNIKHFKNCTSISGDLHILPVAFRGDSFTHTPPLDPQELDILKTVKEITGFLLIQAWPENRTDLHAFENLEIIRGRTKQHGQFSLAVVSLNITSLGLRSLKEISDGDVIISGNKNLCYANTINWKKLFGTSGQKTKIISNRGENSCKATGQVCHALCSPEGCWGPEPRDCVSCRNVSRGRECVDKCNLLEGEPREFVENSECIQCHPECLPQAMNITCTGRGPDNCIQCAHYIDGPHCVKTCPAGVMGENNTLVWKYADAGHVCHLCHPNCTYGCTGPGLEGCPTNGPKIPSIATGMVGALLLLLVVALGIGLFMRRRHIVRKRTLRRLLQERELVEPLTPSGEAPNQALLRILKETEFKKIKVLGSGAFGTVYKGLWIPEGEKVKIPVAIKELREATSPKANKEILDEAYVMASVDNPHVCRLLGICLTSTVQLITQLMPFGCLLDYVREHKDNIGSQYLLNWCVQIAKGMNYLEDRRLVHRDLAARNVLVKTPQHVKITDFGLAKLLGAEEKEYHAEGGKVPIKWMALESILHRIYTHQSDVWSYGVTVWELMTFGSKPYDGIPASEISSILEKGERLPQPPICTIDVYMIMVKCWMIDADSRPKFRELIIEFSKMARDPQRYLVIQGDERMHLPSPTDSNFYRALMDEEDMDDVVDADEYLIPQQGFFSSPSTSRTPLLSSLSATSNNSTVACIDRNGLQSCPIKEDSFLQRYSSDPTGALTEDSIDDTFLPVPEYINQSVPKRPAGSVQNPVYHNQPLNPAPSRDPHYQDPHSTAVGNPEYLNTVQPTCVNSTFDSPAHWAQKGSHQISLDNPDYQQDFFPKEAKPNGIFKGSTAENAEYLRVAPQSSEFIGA
Cyclin-dependent kinase 4/cyclin D1, sequence (P11802 whole entry): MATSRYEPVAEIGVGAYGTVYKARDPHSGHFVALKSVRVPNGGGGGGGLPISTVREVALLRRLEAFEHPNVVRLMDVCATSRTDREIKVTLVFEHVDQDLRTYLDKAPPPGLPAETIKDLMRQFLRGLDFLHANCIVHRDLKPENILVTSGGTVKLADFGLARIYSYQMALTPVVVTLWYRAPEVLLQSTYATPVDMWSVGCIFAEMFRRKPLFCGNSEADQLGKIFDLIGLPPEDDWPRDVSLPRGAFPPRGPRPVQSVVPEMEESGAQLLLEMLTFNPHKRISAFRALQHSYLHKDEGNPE
Cyclin-dependent kinase 4/cyclin D1, sequence (P24385 whole entry, further chain): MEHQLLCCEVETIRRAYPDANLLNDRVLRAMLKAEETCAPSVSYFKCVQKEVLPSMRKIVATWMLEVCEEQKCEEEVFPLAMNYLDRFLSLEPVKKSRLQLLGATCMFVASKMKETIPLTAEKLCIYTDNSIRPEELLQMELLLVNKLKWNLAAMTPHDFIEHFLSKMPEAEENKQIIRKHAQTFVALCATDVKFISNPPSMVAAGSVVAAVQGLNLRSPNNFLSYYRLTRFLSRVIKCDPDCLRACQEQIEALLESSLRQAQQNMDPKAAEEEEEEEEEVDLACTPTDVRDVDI
Aurora kinase B, sequence (Q96GD4 whole entry): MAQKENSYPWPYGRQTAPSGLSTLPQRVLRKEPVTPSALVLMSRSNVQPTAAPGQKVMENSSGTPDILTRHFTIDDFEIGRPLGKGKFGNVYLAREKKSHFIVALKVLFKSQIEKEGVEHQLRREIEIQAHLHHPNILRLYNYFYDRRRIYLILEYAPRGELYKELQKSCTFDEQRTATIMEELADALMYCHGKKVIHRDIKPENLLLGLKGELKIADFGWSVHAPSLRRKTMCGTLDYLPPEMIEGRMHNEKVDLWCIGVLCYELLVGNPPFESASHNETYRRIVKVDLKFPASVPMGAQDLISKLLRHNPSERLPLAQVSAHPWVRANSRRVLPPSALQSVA
Receptor tyrosine-protein kinase erbB-2, sequence (P04626 whole entry): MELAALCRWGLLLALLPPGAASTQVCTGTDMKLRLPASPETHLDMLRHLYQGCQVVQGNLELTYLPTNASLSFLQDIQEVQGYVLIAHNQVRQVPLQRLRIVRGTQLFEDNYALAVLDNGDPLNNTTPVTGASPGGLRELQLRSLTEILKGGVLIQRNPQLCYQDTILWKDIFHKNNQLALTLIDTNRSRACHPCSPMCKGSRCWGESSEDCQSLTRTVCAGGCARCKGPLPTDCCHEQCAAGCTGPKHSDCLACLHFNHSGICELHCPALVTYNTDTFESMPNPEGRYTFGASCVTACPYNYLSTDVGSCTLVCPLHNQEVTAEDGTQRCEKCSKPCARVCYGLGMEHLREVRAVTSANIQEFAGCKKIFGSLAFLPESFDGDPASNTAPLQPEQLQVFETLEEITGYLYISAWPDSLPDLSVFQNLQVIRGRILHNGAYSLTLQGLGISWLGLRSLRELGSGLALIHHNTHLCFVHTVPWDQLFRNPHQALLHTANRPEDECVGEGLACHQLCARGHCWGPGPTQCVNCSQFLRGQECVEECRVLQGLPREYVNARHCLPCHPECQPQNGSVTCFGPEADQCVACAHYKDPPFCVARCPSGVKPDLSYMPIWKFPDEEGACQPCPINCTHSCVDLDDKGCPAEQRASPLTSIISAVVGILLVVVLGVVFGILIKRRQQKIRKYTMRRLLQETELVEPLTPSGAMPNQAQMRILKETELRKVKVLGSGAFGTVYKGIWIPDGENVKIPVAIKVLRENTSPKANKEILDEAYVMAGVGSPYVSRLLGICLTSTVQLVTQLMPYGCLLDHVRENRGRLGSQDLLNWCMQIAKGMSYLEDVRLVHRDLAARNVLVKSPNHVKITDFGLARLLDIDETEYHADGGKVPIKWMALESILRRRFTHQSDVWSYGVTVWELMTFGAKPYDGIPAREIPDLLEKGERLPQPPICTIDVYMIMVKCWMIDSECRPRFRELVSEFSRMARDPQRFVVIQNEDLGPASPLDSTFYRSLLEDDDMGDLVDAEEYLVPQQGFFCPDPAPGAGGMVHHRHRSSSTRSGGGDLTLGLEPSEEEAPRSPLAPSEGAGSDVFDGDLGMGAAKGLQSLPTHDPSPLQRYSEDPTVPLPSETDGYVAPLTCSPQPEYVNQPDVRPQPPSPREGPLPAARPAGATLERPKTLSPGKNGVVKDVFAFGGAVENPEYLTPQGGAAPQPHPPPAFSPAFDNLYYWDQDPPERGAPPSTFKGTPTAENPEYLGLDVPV
Proto-oncogene tyrosine-protein kinase Src, sequence (P12931 2-536 limits assumed): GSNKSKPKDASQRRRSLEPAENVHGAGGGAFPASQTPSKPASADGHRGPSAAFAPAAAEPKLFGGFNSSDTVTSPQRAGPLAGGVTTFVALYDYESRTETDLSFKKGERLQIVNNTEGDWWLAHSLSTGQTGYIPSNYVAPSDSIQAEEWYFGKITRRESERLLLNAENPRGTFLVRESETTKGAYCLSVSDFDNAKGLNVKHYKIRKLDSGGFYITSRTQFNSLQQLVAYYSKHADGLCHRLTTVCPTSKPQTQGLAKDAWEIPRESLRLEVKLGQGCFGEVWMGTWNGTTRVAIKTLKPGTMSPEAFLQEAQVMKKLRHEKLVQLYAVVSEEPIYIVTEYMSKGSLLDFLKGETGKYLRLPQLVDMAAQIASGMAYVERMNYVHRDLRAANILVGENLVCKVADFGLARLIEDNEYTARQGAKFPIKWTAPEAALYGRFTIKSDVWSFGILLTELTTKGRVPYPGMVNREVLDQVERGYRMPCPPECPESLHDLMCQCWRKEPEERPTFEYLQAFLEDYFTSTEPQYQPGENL
Mitogen-activated protein kinase kinase kinase 8, sequence (P41279 whole entry): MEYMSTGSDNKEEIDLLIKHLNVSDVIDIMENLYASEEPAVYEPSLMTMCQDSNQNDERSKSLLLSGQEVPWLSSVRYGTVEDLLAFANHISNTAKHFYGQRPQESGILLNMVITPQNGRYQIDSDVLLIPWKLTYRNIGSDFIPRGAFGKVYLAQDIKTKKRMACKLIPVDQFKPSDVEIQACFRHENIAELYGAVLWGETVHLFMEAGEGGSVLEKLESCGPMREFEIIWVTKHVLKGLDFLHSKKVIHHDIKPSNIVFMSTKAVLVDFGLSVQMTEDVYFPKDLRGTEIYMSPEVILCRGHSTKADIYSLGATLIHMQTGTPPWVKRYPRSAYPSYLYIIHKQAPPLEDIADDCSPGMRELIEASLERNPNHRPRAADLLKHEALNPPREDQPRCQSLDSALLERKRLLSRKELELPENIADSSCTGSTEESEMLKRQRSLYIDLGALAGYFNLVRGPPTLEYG
Serine/threonine-protein kinase PLK1, sequence (P53350 whole entry): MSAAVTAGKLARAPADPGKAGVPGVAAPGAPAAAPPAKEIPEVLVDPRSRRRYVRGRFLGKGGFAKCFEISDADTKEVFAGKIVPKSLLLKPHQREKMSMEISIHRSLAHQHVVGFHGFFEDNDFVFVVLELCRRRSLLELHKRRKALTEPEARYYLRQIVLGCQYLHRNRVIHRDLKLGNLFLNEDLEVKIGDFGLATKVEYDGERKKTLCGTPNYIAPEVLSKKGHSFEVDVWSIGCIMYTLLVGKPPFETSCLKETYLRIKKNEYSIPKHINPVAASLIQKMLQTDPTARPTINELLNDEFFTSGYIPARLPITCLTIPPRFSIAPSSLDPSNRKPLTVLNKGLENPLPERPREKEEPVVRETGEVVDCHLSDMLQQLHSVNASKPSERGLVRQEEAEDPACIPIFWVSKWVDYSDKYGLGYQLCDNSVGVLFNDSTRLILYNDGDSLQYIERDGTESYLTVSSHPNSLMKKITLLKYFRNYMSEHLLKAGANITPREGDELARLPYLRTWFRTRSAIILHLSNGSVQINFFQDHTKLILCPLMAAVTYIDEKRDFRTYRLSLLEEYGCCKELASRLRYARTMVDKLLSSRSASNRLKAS

## O=C1N/C=C/c2ccc(c(Br)c2)Oc2cc(ccc2O)CCNC(=O)/C(=N/O)Cc2cc(Br)c(c(Br)c2)Oc2cc(cc(Br)c2O)C/C1=N\O [BASTADIN 11]
L5178Y
  pIC50: 5.43

## O=C1NCCc2ccc(O)c(c2)Oc2c(Br)cc(cc2Br)CCNC(=O)/C(=N/O)Cc2cc(Br)c(O)c(c2)Oc2c(Br)cc(cc2Br)C/C1=N\O [BASTADIN 16]
Aurora kinase B
  pIC50: 5.80
[1]
  pIC50: 5.40
[2]
  pIC50: 5.35
[3]
  pIC50: 5.54
Aurora kinase A
  pIC50: 5.89
L5178Y
  pIC50: 5.72

## O=C(NCCc1ccc(O)c(Br)c1)/C(Cc1cc(Br)c(O)c(Oc2ccc(CCNC(=O)/C(Cc3cc(Br)c(O)c(-c4cc(C/C(=N\O)C(=O)NCCc5ccc(O)c(Br)c5)cc(Br)c4O)c3)=N/O)cc2Br)c1)=N/O [SESQUIBASTADIN 1]
Aurora kinase B
  pIC50: 5.64
[4]
  pIC50: 6.10
[5]
  pIC50: 5.89
Focal adhesion kinase 1
  pIC50: 5.46
[1]
  pIC50: 5.85
[2]
  pIC50: 5.68
Angiopoietin-1 receptor
  pIC50: 6.22
[6]
  pIC50: 5.19
[7]
  pIC50: 5.80
[3]
  pIC50: 6.22
[8]
  pIC50: 6.00
[9]
  pIC50: 5.40
Ephrin type-B receptor 4
  pIC50: 5.47
[10]
  pIC50: 5.85
[11]
  pIC50: 6.15
Insulin receptor
  pIC50: 5.85
[12]
  pIC50: 6.15
Aurora kinase A
  pIC50: 5.59
[13]
  pIC50: 6.22
[14]
  pIC50: 5.19
[15]
  pIC50: 5.77
L5178Y
  inhibition: inactive
[16]
  pIC50: 5.77

From ChEMBL document CHEMBL2331160, “Trimeric hemibastadin congener from the marine sponge Ianthella basta” (J Nat Prod, 2013)
